Data on 1 molecule can be found in ChEMBL document CHEMBL4602651, “Development of selective mono or dual PROTAC degrader probe of CDK isoforms” (Eur J Med Chem, 2020).

In experiment [1] the test system is PC-3. Description: Induction of cell cycle arrest in human PC3 cells assessed as accumulation at S phase at 1 uM after 48 hrs by propidium iodide staining based flow cytometry (reference value: 17.96%). Type of experiment: functional. In general terms: In flow cytometry, cells or beads pass a laser one at a time.
The target of experiment [2] is T1, Protein cereblon/Cyclin-dependent kinase 2/Cyclin-dependent kinase 9 (Homo sapiens, UniProt P24941+P50750+Q96SW2). Description: Protac activity at CRBN/CDK2/CDK9 in AR-negative human PC3 cells assessed as induction of CDK9 protein degradation at 500 nM after 4 hrs by Western blot analysis relative to control. In kind it is cell-based. As to conditions: PC-3. Summed up: (§1)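 PC-3 cells treated with 500 nM degrader for varying times. Lysates blotted for CDK2, CDK4, CDK6, CDK9, c-Myc and Mcl-1, each at 1/1000 primary antibody, with β-tubulin reference and chemiluminescent detection.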

For a further experiment, the target named is CDK9/cyclin T1 (Homo sapiens, UniProt P50750). Put plainly: Inhibition of tracer K10 binding to NanoLuc-CDK9/Cyclin T1 (unknown origin) expressed in human HEK293 cells after 1 hr in presence of ATP by NanoBRET assay. In kind it is cell-based. Put shortly:
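Cell-based target engagement run by a contract lab. HEK293 cells pretreated with NanoBRET Tracer K-10, then exposed to compound for 1 h with 10 µM ATP, and BRET signal read. 10-point, 3-fold dilutions from 1 µM. Staurosporine reference used 4-fold dilutions from 20 µM. IC50 from sigmoidal dose-response fit.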
(In general: BRET reads energy transfer from a luciferase to a nearby fluorophore.)

The test system of experiment [3] is PC-3. Description: Induction of cell cycle arrest in human PC3 cells assessed as accumulation at G0/G1 phase at 250 nM after 48 hrs by propidium iodide staining based flow cytometry (reference value: 59.80%). In kind it is functional.
Experiment [4] deals with T1, Protein cereblon/Cyclin-dependent kinase 2/Cyclin-dependent kinase 9. Description: Protac activity at CRBN/CDK2/CDK9 in human MCF7 cells assessed as CDK2 degradation at 0.25 to 10 uM after 12 hrs by Westernblot analysis. In kind it is cell-based. Put shortly:
(§2)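 22Rv1, HCT-116 (RPMI 1640, 10% FBS) and MCF-7 cells treated with degrader at indicated concentrations for 12 h. CDK2 and CDK9 blotted with β-tubulin loading control.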

Experiment [5] concerns PC-3. Description: Induction of cell cycle arrest in human PC3 cells assessed as accumulation at G2/M phase at 1 uM after 48 hrs by propidium iodide staining based flow cytometry (reference value: 22.24%). In kind it is functional.
Experiment [6] deals with Protein cereblon/Cyclin-dependent kinase 6 (Homo sapiens) (UniProt Q00534+Q96SW2). Description: Protac activity at CRBN/CDK6 in AR-negative human PC3 cells assessed as induction of CDK4 protein degradation at 500 nM after 24 hrs by Western blot analysis. Type of experiment: cell-based. As to conditions: PC-3. Summed up:
as §1
A general note: In western blotting, separated proteins are transferred to a membrane and probed.

The next experiment relates to L02. Description: Cytotoxicity against human LO2 cells assessed as reduction in cell viability after 5 days by CCK-8 assay. The conditions noted are these: L02, 120 h. In kind it is cell-based. Summed up: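 Cells seeded at 3 × 10^3 per well for 24 h, then dosed in 10-point, 3-fold serial dilution from 10 µM. CCK-8 added after 5 days, 4 h at 37 °C, absorbance at 450 nm. IC50 averaged from three separate determinations (at least two independent runs, duplicate wells). PC-3 grown in DMEM/F12 (1:1), LO2 in RPMI 1640, both with 10% FBS.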

Experiment [7] deals with T1, Protein cereblon/Cyclin-dependent kinase 2/Cyclin-dependent kinase 9. Put plainly: Protac activity at CRBN/CDK2/CDK9 in AR-negative human PC3 cells assessed as induction of CDK2 protein degradation at 500 nM after 4 hrs by Western blot analysis. Type of experiment: cell-based. As to conditions: PC-3. Summed up:
as §1

In experiment [8] the test system is PC-3. Description: Induction of cell cycle arrest in human PC3 cells assessed as accumulation at S phase at 250 nM after 48 hrs by propidium iodide staining based flow cytometry (reference value: 17.96%). In kind it is functional.
In experiment [9] the test system is PC-3. Description: Antiproliferative activity against AR-negative human PC3 cells at 2 uM after 24 hrs by CFSE dye based flow cytometry. Type of experiment: functional, cell-based. Summed up: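 PC-3 cells treated 24 h at 2 µM alongside DMSO control. Single-cell suspension labelled with CFSE (final 5 µM) for 15 min at room temperature in the dark, then proliferation read by flow cytometry.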

Experiment [10] deals with T1, Protein cereblon/Cyclin-dependent kinase 2/Cyclin-dependent kinase 9. Put plainly: Protac activity at CRBN/CDK2/CDK9 in human 22Rv1 cells assessed as CDK2 degradation at 0.25 to 10 uM after 12 hrs by Westernblot analysis. As to conditions: CWR22R. Type of experiment: cell-based. Summed up:
as §2

Experiment [11] shares this target. Put plainly: Protac activity at CRBN/CDK2/CDK9 in human HCT116 cells assessed as CDK2 degradation at 0.25 to 10 uM after 12 hrs by Westernblot analysis. As to conditions: HCT-116. In kind it is cell-based. Put shortly: as §2
For experiment [12] the target is unchanged. Description: Protac activity at CRBN/CDK2/CDK9 in AR-negative human PC3 cells assessed as CDK2 degradation at 250 nM preincubated with pomalidomide for 2 hrs and measured after 8 hrs by Western blot analysis. In kind it is cell-based. The conditions noted are these: PC-3. Summed up: (§3)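 PC-3 cells pretreated 2 h with 5 µM DMSO, FN-1501, pomalidomide or MG-132, then exposed to degrader at 250 nM for 8 h. Lysates probed for CDK2 and CDK9, β-tubulin as loading control. 50 µg protein per lane, 10% SDS-PAGE, chemiluminescent detection.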

For experiment [13] the target is unchanged. Put plainly: Protac activity at CRBN/CDK2/CDK9 in AR-negative human PC3 cells assessed as CDK2 degradation at 250 nM preincubated with FN-1501 for 2 hrs and measured after 8 hrs by Western blot analysis. Type of experiment: cell-based. As to conditions: PC-3. Put shortly:
as §3

For experiment [14] the target is unchanged. Description: Protac activity at CRBN/CDK2/CDK9 in AR-negative human PC3 cells assessed as CDK9 degradation at 250 nM preincubated with FN-1501 for 2 hrs and measured after 8 hrs by Western blot analysis. Type of experiment: cell-based. As to conditions: PC-3. Put shortly: as §3
Experiment [15] has the same target. Description: Protac activity at CRBN/CDK2/CDK9 in AR-negative human PC3 cells assessed as CDK2 degradation at 250 nM preincubated with proteasome inhibitor MG132 for 2 hrs and measured after 8 hrs by Western blot analysis. Type of experiment: cell-based. As to conditions: PC-3. Put shortly: as §3
The target is the same in experiment [16]. Put plainly: Protac activity at CRBN/CDK2/CDK9 in AR-negative human PC3 cells assessed as induction of CDK9 protein degradation after 24 hrs by Western blot analysis. Type of experiment: cell-based. Put shortly: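 PC-3 cells exposed to a degrader concentration series, then immunoblotted for CDK2 and CDK9 versus β-tubulin. The figure legend gives 24 h exposure. DC50 taken as mean of 2 determinations from densitometry.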

The target is the same in experiment [17]. Put plainly: Protac activity at CRBN/CDK2/CDK9 in human HCT116 cells assessed as CDK9 degradation at 0.25 to 10 uM after 12 hrs by Westernblot analysis. Type of experiment: cell-based. The conditions noted are these: HCT-116. Summed up:
as §2

Experiment [18] relates to PC-3. Description: Induction of cell cycle arrest in human PC3 cells assessed as accumulation at G2/M phase at 3 uM after 48 hrs by propidium iodide staining based flow cytometry (reference value: 22.24%). Type of experiment: functional.
Experiment [19] has as its system PC-3. Description: Induction of cell cycle arrest in human PC3 cells assessed as accumulation at G2/M phase at 250 nM after 48 hrs by propidium iodide staining based flow cytometry (reference value: 22.24%). Type of experiment: functional.
For experiment [20], the target named is T1, Protein cereblon/Cyclin-dependent kinase 2/Cyclin-dependent kinase 9. Description: Protac activity at CRBN/CDK2/CDK9 in AR-negative human PC3 cells assessed as induction of CDK9 protein degradation at 1 uM after 12 hrs by Western blot analysis. As to conditions: PC-3. Type of experiment: cell-based. Put shortly: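 PC-3 cells (5 × 10^5 per well) treated 12 h at single concentrations (50 nM, 500 nM, 1, 5 or 30 µM). RIPA lysates (50 µg) run on 10% SDS-PAGE and immunoblotted for CDK2, CDK5, CDK9 with β-tubulin loading control, then detected by chemiluminescence. Band intensities quantified densitometrically.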

Molecules are shown by their SMILES. Active and inactive are the calls of the source. The rule behind the calls is not given here.

A word on the IC50: it is the concentration at which inhibition is half-maximal. As usually defined, the DC50 is the concentration giving 50% degradation.

Sequence of Protein cereblon/Cyclin-dependent kinase 6 (Homo sapiens) (Q00534 whole entry, looked up): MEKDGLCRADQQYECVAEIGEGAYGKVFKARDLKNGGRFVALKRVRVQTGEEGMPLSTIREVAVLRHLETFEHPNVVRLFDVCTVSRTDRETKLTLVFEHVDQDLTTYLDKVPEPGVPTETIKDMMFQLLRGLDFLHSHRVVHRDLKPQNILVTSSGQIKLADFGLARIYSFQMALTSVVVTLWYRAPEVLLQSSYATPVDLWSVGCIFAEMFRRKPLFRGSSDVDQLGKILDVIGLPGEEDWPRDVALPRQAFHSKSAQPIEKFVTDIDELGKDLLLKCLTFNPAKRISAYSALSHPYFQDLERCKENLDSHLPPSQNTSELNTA
Sequence of Protein cereblon/Cyclin-dependent kinase 6 (Homo sapiens) (Q96SW2 whole entry, looked up): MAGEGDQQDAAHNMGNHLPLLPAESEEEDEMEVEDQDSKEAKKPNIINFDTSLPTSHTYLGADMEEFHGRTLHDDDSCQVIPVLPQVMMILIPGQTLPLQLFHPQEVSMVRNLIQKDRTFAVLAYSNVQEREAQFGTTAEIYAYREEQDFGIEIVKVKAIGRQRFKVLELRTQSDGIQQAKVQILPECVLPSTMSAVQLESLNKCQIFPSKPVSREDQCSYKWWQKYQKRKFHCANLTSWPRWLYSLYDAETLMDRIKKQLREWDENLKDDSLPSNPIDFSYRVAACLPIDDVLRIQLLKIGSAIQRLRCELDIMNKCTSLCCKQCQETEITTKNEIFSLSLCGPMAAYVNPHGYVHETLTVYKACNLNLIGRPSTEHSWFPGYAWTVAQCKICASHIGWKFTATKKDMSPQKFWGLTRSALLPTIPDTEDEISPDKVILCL
Sequence of CDK9/cyclin T1 (O60563 whole entry): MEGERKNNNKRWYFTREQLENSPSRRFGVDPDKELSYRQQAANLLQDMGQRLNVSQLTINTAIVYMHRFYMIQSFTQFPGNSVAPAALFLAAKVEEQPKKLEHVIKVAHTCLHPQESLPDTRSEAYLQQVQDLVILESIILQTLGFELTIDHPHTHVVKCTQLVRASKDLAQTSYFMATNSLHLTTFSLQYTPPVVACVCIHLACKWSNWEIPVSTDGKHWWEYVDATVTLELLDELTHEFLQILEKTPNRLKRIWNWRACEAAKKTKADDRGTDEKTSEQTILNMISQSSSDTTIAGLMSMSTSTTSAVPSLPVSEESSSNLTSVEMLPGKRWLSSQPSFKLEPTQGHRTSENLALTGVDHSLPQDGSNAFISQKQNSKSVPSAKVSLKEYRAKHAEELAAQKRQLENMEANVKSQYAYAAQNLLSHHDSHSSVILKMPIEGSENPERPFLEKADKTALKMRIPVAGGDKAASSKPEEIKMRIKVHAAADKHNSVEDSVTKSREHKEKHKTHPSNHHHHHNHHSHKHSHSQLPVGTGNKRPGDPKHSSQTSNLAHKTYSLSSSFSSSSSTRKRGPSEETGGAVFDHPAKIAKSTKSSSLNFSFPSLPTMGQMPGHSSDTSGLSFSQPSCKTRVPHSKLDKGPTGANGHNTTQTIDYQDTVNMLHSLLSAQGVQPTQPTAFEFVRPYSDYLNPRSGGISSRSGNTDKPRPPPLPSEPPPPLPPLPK
Sequence of CDK9/cyclin T1 (P50750 whole entry): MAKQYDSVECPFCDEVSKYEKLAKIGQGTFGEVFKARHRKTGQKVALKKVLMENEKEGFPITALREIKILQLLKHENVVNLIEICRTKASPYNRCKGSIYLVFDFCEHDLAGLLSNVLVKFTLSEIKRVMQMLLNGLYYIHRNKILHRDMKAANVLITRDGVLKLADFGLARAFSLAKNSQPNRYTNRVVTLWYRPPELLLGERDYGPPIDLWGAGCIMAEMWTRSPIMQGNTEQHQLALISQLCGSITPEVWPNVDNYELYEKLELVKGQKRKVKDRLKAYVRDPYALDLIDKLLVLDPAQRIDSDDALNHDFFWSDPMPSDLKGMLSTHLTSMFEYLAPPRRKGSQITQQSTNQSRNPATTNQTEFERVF

Turning to `O=C(CCC(=O)N1CCN(Cc2ccc(NC(=O)c3n[nH]cc3Nc3ncnc4[nH]ccc34)cc2)CC1)NCCNc1cccc2c1C(=O)N(C1CCC(=O)NC1=O)C2=O` (stereo not drawn), the Activity is 9.23% in the experiment on PC-3 [1]; more than 80% in experiment [2]; 50.15% with PC-3 [3]; 36.82% with PC-3 [5]; 27.72% in the experiment with PC-3 [8]; “Dose-dependent effect” in [16] (PC-3). The Activity with PC-3 [18] is on record as 36%; in the experiment on PC-3 [19], 22.13%. In addition, the IC50 was found to be 14.5 nM at CDK9/cyclin T1 and 7990 nM in the experiment on L02. Besides, the outcome (in [4]; in experiment [7]; in the experiment with PC-3 [9]; in experiment [10]; in [11]; in experiment [17]) was Active. Also, the outcome in experiment [20] was Active. The result in [6], in [12], in experiment [13], in experiment [14] and in experiment [15] was inactive. The DC50 in [16] (pc-3) is 33 nM.
